Molecules are shown by their SMILES. Activity calls are given as the source filed them. No cut-off for these calls is given here.

Test [1] deals with Mus musculus. In words: Analgesic activity in C57BL6 mouse assessed as increase in thermal stimulus-induced paw withdrawal latency at 48 umol/kg, iv measured after 30 mins by plantar test. Format: functional, organism-based. A digest of the protocol:
(§1)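 Heat-induced paw withdrawal (plantar test) after intravenous dosing. Readings taken over a time course to 120 min post-injection and expressed as % maximal possible effect (%MPE). n=6–8 animals per group, with morphine-treated animals as comparator and significance testing versus morphine.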

Test [2] relates to Rattus norvegicus. Nature of the test: Analgesic activity in Wistar rat assessed as increase in thermal stimulus-induced tail-flick latency at 12 nmol/kg administered intrathecally measured up to 60 mins. Format: functional. A digest of the protocol: (§2)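 Intrathecal injection followed by tail-flick testing at 5 to 120 min post-injection. Responses expressed as % maximal possible effect (%MPE). Doses given in nmol/kg. n=6–8 animals per group, with a morphine group and statistics versus morphine.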
(In general: Hot-plate and tail-flick tests time the reaction to a heat stimulus.)

Test [3] addresses T1, Delta-type opioid receptor (Rattus norvegicus, UniProt P33533). Nature of the test: Displacement of [3H]DELT2 from DOR in Sprague-Dawley rat brain homogenate measured after 180 mins by scintillation counting analysis. Format: tissue-based.
In test [4] the target is T2, Mu-type opioid receptor (Rattus norvegicus, UniProt P33535). In words: Displacement of [3H]DAMGO from MOR in Sprague-Dawley rat brain homogenate measured after 180 mins by scintillation counting analysis. Format: tissue-based. Background: Loss of bound radioactivity is the signal in a displacement assay; it reports binding, not function.
The target of test [5] is T2, Mu-type opioid receptor. In words: Displacement of [3H]DAMGO from MOR in rat brain homogenate measured after 60 mins by microbeta scintillation counting analysis. The format is tissue-based.
In test [6] the test system is Mus musculus. Nature of the test: Analgesic activity in C57BL6 mouse assessed as effect on thermal stimulus-induced paw withdrawal latency at 80 umol/kg, iv measured after 30 mins by plantar test relative to control. Format: functional. A digest of the protocol: as §1
In test [7] the target is T1, Delta-type opioid receptor. In words: Displacement of [3H]DELT2 from DOR in rat brain homogenate measured after 60 mins by microbeta scintillation counting analysis. Format: tissue-based.
In test [8] the test system is Mus musculus. Nature of the test: Analgesic activity in C57BL6 mouse assessed as effect on thermal stimulus-induced tail-flick latency at 80 umol/kg, iv measured up to 30 mins relative to control. Format: functional. An outline of the steps: (§3)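 Tail-flick test after intravenous injection. Latencies recorded at time points from 5 to 120 min post-dose and converted to % maximal possible effect (%MPE). Groups of n=6–8 animals, compared against a morphine-treated group.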

Test [9] relates to Mus musculus. In words: Analgesic activity in C57BL6 mouse assessed as effect on thermal stimulus-induced tail-flick latency at 80 umol/kg, iv measured after 120 mins relative to control. The format is functional. An outline of the steps:
as §3

Test [10] concerns Mus musculus. Nature of the test: Analgesic activity in C57BL6 mouse assessed as effect on thermal stimulus-induced tail-flick latency at 20 to 80 umol/kg, iv measured after 5 mins. Format: functional. A digest of the protocol: as §3
Test [11] has as its system Mus musculus. Nature of the test: Analgesic activity in C57BL6 mouse assessed as effect on thermal stimulus-induced tail-flick latency at 80 umol/kg, iv measured after 60 mins relative to control. Format: functional. A digest of the protocol: as §3
Test [12] deals with Substance-P receptor (Rattus norvegicus, UniProt P14600). In words: Displacement of [Leu-3,4,5-3H(N)]-Substance P from NK1 receptor in rat brain homogenate measured after 60 mins by microbeta scintillation counting analysis. The format is tissue-based.
In test [13] the test system is Rattus norvegicus. Nature of the test: Analgesic activity in Wistar rat assessed as effect on thermal stimulus-induced tail-flick latency at 2 nmol/kg administered intrathecally measured after 15 mins relative to control. Format: functional. A digest of the protocol:
as §2

T1 sequence (P33533 whole entry): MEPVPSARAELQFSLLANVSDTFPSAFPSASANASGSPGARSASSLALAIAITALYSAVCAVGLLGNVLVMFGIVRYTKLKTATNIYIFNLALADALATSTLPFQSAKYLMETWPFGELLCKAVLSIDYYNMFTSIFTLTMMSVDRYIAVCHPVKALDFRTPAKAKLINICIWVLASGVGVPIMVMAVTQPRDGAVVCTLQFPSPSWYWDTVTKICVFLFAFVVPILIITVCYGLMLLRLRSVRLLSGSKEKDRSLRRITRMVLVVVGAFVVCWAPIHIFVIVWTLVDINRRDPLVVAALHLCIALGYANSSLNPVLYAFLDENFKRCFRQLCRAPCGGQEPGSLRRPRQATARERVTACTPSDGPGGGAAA
T2 sequence (P33535 whole entry): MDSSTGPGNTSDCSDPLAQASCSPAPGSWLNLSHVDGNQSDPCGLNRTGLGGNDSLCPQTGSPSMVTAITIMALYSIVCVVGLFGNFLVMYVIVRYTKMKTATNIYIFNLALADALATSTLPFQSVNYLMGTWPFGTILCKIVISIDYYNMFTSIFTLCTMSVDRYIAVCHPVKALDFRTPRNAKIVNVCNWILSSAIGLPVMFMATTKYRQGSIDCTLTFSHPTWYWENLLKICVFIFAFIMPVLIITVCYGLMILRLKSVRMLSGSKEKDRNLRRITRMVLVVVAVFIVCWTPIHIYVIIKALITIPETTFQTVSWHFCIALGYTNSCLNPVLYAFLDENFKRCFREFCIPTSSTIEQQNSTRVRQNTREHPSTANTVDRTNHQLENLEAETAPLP
Chain of Substance-P receptor (P14600 whole entry): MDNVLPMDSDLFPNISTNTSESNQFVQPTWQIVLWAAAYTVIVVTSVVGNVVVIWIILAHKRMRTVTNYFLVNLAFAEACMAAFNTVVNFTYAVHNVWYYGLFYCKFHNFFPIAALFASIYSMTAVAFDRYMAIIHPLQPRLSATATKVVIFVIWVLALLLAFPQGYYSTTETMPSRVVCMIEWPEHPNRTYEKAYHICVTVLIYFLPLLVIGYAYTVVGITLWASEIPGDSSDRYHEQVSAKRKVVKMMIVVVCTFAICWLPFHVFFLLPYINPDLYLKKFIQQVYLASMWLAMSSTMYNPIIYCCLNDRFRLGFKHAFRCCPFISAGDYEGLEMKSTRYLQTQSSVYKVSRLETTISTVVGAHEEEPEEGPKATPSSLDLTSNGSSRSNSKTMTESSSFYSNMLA

Regarding `CN1CC[C@]23c4c5ccc(O)c4O[C@H]2[C@@H](O)C=C[C@H]3[C@H]1C5`, the outcome in test [1] and in test [2] was Active.

The term IC50 denotes the concentration needed to halve the response being measured. Low readings indicate greater potency in that assay, high ones weaker potency in that assay. Regarding `C[C@@H](NC(=O)[C@@H](N)Cc1ccc(O)cc1)C(=O)NCC(=O)N[C@@H](Cc1ccccc1)C(=O)NN`, the IC50 in test [3] was 230 nM; in test [4], 4.7 nM.

On to `C[C@@H](NC(=O)[C@@H](N)Cc1ccc(O)cc1)C(=O)NCC(=O)N[C@@H](Cc1ccccc1)C(=O)N/N=C/c1cc(C(F)(F)F)cc(C(F)(F)F)c1.O=C(O)C(F)(F)F`, for which the concentration for half-maximal inhibition (IC50) in [5] was determined as 12.7 nM; in test [7], 74.2 nM; in [12] it was 4.24 nM. Besides, the MPE stood at 75.41% in test [6]; 94.26% in test [8]; 16.84% in test [9]; 84.81% in test [10]; 69.84% in test [11]; 80.31% in test [13].

On to `C[C@@H](NC(=O)[C@@H](N)Cc1ccc(O)cc1)C(=O)NCC(=O)N[C@@H](Cc1ccccc1)C(=O)NNC(=O)[C@@H](N)Cc1ccccc1`, for which the half-maximal inhibitory concentration (IC50) in [3] is 15 nM; in [4], 0.74 nM.

(Values after ChEMBL document CHEMBL3872284, “Hydrazone Linker as a Useful Tool for Preparing Chimeric Peptide/Nonpeptide Bifunctional Compounds” (ACS Med Chem Lett, 2017).)
